{"source": "ChEMBL document CHEMBL3877271", "about": "“Antagonizing STAT3 activation with benzo[b]thiophene 1, 1-dioxide based small molecules” (Eur J Med Chem, 2017)", "key": {"[1]": {"test_system": "MDA-MB-231", "test": "Induction of apoptosis in human MDA-MB-231 cells assessed as late apoptotic cells at 7 uM after 24 hrs by Annexin-V FITC/propidium iodide staining based flow cytometry (reference value: 1.8%)", "format": "functional"}, "[2]": {"test": "Antitumor activity against mouse 4T1 cells implanted in ICR mouse assessed as tumor growth inhibition at 10 mg/kg, ip daily for 11 consecutive days measured on day 12 relative to control", "format": "functional", "settings": "4T1, ip, 288 h, read-out: TGI", "outline": "(§1)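 Male ICR mice, 5 weeks old, inoculated with 2 × 10⁶ 4T1 cells at the right armpit. At 24 h, randomised into groups of 6 and dosed i.p.; vehicle PBS/DMSO (8:2) daily for 11 days. Killed day 12; tumours weighed; TI% = (1 − mean treated/mean control weight) × 100. Tumour p-STAT3 and STAT3 assessed by western blot.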"}, "[3]": {"test_system": "MDA-MB-231", "test": "Induction of apoptosis in human MDA-MB-231 cells assessed as live cells at 7 uM after 24 hrs by Annexin-V FITC/propidium iodide staining based flow cytometry (reference value: 90.3%)", "format": "functional"}, "[4]": {"test_system": "MDA-MB-231", "test": "Induction of apoptosis in human MDA-MB-231 cells assessed as late apoptotic cells at 5 uM after 24 hrs by Annexin-V FITC/propidium iodide staining based flow cytometry (reference value: 1.8%)", "format": "functional"}, "[5]": {"test_system": "Mus musculus", "test": "In vivo inhibition of STAT3 phosphorylation in ICR mouse tumor implanted with mouse 4T1 cells at 10 mg/kg, ip daily for 11 days measured on day 12 by Western blot method", "format": "functional, organism-based", "outline": "as §1"}, "[6]": {"test_system": "MDA-MB-231", "test": "Induction of apoptosis in human MDA-MB-231 cells assessed as increase in cleaved PARP expression at 1 to 5 uM after 24 hrs by Western blot method", "format": "functional, cell-based", "outline": "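MDA-MB-231 cells treated 24 h, trypsinised and lysed in RIPA buffer (50 mM Tris-HCl pH 7.4, 150 mM NaCl, 0.25% deoxycholate, 1% NP-40, 1 mM EDTA, protease inhibitors). Equal total protein from whole-cell lysates immunoblotted; Stattic 5 µM used as comparator.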"}, "[7]": {"test_system": "MDA-MB-231", "test": "Induction of apoptosis in human MDA-MB-231 cells assessed as live cells at 3 uM after 24 hrs by Annexin-V FITC/propidium iodide staining based flow cytometry (reference value: 90.3%)", "format": "functional"}, "[8]": {"test": "Antiproliferative activity against human MDA-MB-231 cells after 72 hrs by MTT assay", "format": "functional, cell-based", "settings": "MDA-MB-231, 72 h", "outline": "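Cells in RPMI-1640 with 10% FBS, penicillin/streptomycin, 37 °C, 5% CO₂; seeded 3000-5000 cells/well, left overnight (16 h), then medium replaced with fresh medium holding serial dilutions in triplicate for 72 h. MTT read-out; viability = absorbance of treated/solvent control × 100%. Stattic served as reference.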"}, "[9]": {"test_system": "MCF7", "test": "Potency index, ratio of stattic IC50 to compound IC50 for human MCF7 cells", "format": "functional"}, "[10]": {"test_system": "MDA-MB-231", "test": "Induction of ROS generation in human MDA-MB-231 cells at 5 uM after 24 hrs by DCFH-DA staining based flow cytometry relative to control", "format": "functional", "outline": "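3 × 10⁵ cells/well in 6-well plates treated 24 h (0, 1, 3, 5 µM). Medium replaced with serum-free medium holding DCFH-DA at 10 µM final, 20 min at 37 °C. Cells washed twice, trypsinised, resuspended in warm PBS and read by flow cytometry.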"}}, "note": "Active and inactive are the calls of the source. The rule behind the calls is not given here."}
{"smiles": "O=S1(=O)C=Cc2cccc(Nc3cccc(C(F)(F)F)c3)c21", "values": [{"measurement": "Activity", "setting": "[1]", "result": 8.7, "unit": "%"}, {"measurement": "inhibition in vivo at 10 mg/kg", "setting": "[2]", "result": 61, "unit": "%"}, {"measurement": "Activity", "setting": "[3]", "result": 72.2, "unit": "%"}, {"measurement": "Activity", "setting": "[4]", "result": 7.2, "unit": "%"}, {"measurement": "inhibition", "setting": "[5]", "result": "Active"}, {"measurement": "Activity", "setting": "[6]", "result": "Active"}, {"measurement": "Activity", "setting": "[7]", "result": 83.4, "unit": "%"}, {"measurement": "IC50", "setting": "[8]", "result": 680, "unit": "nM"}, {"measurement": "Ratio IC50", "setting": "[9]", "result": "1.5 - 12"}, {"measurement": "fold change (FC)", "setting": "[10]", "result": 1.94}]}
